Assays:
[1] = tested on: Human immunodeficiency virus 1; assay: Antiviral activity against wild type HIV1 pNL4-3 infected in human MT4 cells assessed as inhibition of virus-induced cell death after 5 days by MTT assay in presence of 50% human serum; format: functional, organism-based; conditions: Human immunodeficiency virus 1, pNL4-3, MT4, 120 h
[2] = tested on: Human immunodeficiency virus 1; assay: Antiviral activity against wild type HIV1 pNL4-3 infected in human MT4 cells assessed as inhibition of virus-induced cell death after 5 days by MTT assay; format: functional, organism-based; conditions: Human immunodeficiency virus 1, pNL4-3, MT4, 120 h
Method in brief: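 EC50 measured against wild-type virus in MT-4 cells, with no human serum added.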

[3] = tested on: Human immunodeficiency virus 1; assay: (§1) Antiviral activity against HIV1 isolate 1 harboring protease L10I, E35D, N37D, M46I, I54V, G57R, L63P, A71V, T74P, I84V, L90M, I93L mutant infected in human MT4 cells assessed as inhibition of virus-induced cell death after 5 days by MTT assay relative to wild type HIV1 pNL4-3; format: functional
[4] = tested on: Human immunodeficiency virus 1; assay: Antiviral activity against HIV1 B26 harboring protease L33F, K45I, M46I, I50V, A71V and V82F mutant infected in human MT4 cells assessed as inhibition of virus-induced cell death after 5 days by MTT assay relative to wild type HIV1 pNL4-3; format: functional
[5] = tested on: Human immunodeficiency virus 1; assay: as §1, with “HIV1” for “HIV1 isolate 1”, “I13V, G16A, Q18H, L33F,” for “E35D,”, “G57R, Q61H,I62V,” for “G57R,”, “A71L, I72T, L76V, V77I, V82A, N88G,” for “A71V, T74P, I84V,”; format: functional
[6] = tested on: Human immunodeficiency virus 1; assay: Antiviral activity against HIV1 A17 harboring protease L10F, V32I, M46I, I47V, Q58E and I84V mutant infected in human MT4 cells assessed as inhibition of virus-induced cell death after 5 days by MTT assay relative to wild type HIV1 pNL4-3; format: functional
[7] = AUC in rat at 5 mg/kg, po co-administered with 5 mg/kg of CYP3A4 inhibitor ritonavir; format: ADME, organism-based; conditions: plasma
Method in brief: (§2)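 Rats given 5 mg/kg orally together with 5 mg/kg ritonavir. Plasma Cmax is reported in μg/mL and AUC in μg h/mL.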

[8] = Oral bioavailability in rat at 5 mg/kg; format: ADME, organism-based; conditions: in vivo
[9] = Oral bioavailability in rat at 5 mg/kg co-administered with 5 mg/kg of CYP3A4 inhibitor ritonavir relative to iv dose without ritonavir co-administration; format: ADME, organism-based; conditions: in vivo
Method in brief: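 Rats given 5 mg/kg orally with 5 mg/kg ritonavir. Bioavailability (%) is calculated against an IV dose given without ritonavir.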

[10] = Cmax in rat at 5 mg/kg, po co-administered with 5 mg/kg of CYP3A4 inhibitor ritonavir; format: ADME, organism-based; parameters: dose 5 mg/kg, route oral; conditions: in vivo; method in brief: as §2

Compound	EC50 [1] [nM]	EC50 [2] [nM]	fold change (FC) [3]	fold change (FC) [4]	fold change (FC) [5]	fold change (FC) [6]	AUC [7] [ng·h/mL]	bioavailability [8] [%]	bioavailability [9] [%]	Cmax [10] [ng/mL]
COC(=O)N[C@H](C(=O)N[C@@H](Cc1ccccc1)C[C@H](O)[C@H](Cc1ccc(-c2ccc(N)cc2)cc1)NC(=O)[C@@H](NC(=O)OC)C(C)(C)C)C(C)(C)C	38	6	45	9	7	7				
COC(=O)N[C@H](C(=O)N[C@@H](Cc1ccccc1)C[C@H](O)[C@H](Cc1ccc(-c2ccc(F)nc2)cc1)NC(=O)[C@@H](NC(=O)OC)C(C)(C)C)C(C)(C)C	14	3	58	14	7	12				
CNC(=O)c1cccc(-c2ccc(C[C@H](NC(=O)[C@@H](NC(=O)OC)C(C)(C)C)[C@@H](O)C[C@H](Cc3ccccc3)NC(=O)[C@@H](NC(=O)OC)C(C)(C)C)cc2)c1	842	159		0.5		0.4				
COC(=O)N[C@H](C(=O)N[C@@H](Cc1ccccc1)C[C@H](O)[C@H](Cc1ccc(-c2ccc(C(C)=O)cc2)cc1)NC(=O)[C@@H](NC(=O)OC)C(C)(C)C)C(C)(C)C	3	1	28	8	4	9	220	0	27	50
COC(=O)N[C@H](C(=O)N[C@@H](Cc1ccccc1)C[C@H](O)[C@H](Cc1ccc(-c2ccnc(F)c2)cc1)NC(=O)[C@@H](NC(=O)OC)C(C)(C)C)C(C)(C)C	7	2	30	10	2	10				
COC(=O)N[C@H](C(=O)N[C@@H](Cc1ccccc1)C[C@H](O)[C@H](Cc1ccc(-c2ccc(OC)cc2)cc1)NC(=O)[C@@H](NC(=O)OC)C(C)(C)C)C(C)(C)C	3	1	34	30	18	48	270	0	14	50
COC(=O)N[C@H](C(=O)N[C@@H](Cc1ccccc1)C[C@H](O)[C@H](Cc1ccc(-c2ccc(O)cc2)cc1)NC(=O)[C@@H](NC(=O)OC)C(C)(C)C)C(C)(C)C	71	13		3		3				
Cc1cccc(C)c1OCC(=O)N[C@@H](Cc1ccccc1)[C@@H](O)C[C@H](Cc1ccccc1)NC(=O)[C@H](C(C)C)N1CCCNC1=O [LOPINAVIR]			62	211	234	59				
COC(=O)N[C@H](C(=O)N[C@@H](Cc1ccccc1)C[C@H](O)[C@H](Cc1ccc(-c2ccc(C#N)nc2)cc1)NC(=O)[C@@H](NC(=O)OC)C(C)(C)C)C(C)(C)C	23	6	16	12	3	8				
CNC(=O)c1ccc(-c2ccc(C[C@H](NC(=O)[C@@H](NC(=O)OC)C(C)(C)C)[C@@H](O)C[C@H](Cc3ccccc3)NC(=O)[C@@H](NC(=O)OC)C(C)(C)C)cc2)cc1	56	4	7	1	1	1				

Reference: ChEMBL document CHEMBL1833957, “P1-substituted symmetry-based human immunodeficiency virus protease inhibitors with potent antiviral activity against drug-resistant viruses” (J Med Chem, 2011)
